Data published in ChEMBL document CHEMBL5357042, “Discovery of imidazo[1,2-b]pyridazine-containing TAK1 kinase inhibitors with excellent activities against multiple myeloma” (RSC Med Chem, 2024).
Calls of active or inactive are those of the source. No cut-off for these calls is given here.

Columns and labels:
[1] = target: cAMP-dependent protein kinase catalytic subunit alpha (Homo sapiens) (UniProt P17612); experiment: Inhibition of human wild type partial length PKAC-alpha (10 to 351 residues) expressed in bacterial expression system at 50 to 500 nM by KinomeScan analysis; settings: dose 50-500 nM
[2] = target: Epidermal growth factor receptor (Homo sapiens) (UniProt P00533); experiment: Inhibition of human wild type partial length EGFR (669 to 1011 residues) expressed in bacterial expression system at 50 to 500 nM by KinomeScan analysis; settings: dose 50-500 nM
[3] = target: RAC-beta serine/threonine-protein kinase (Homo sapiens) (UniProt P31751); experiment: Inhibition of human wild type partial length AKT2 expressed in bacterial expression system at 50 to 500 nM by KinomeScan analysis; settings: dose 50-500 nM
[4] = target: Tyrosine-protein kinase JAK2 (Homo sapiens) (UniProt O60674); experiment: Inhibition of human wild type partial length JAK2 (829 to 1132 residues) expressed in mammalian expression system at 50 to 500 nM by KinomeScan analysis; settings: dose 50-500 nM
[5] = target: Platelet-derived growth factor receptor alpha (Homo sapiens) (UniProt P16234); experiment: Inhibition of human wild type partial length PDGFRA (575 to 1002 residues) expressed in mammalian expression system at 50 to 500 nM by KinomeScan analysis; settings: dose 50-500 nM
[6] = target: Fibroblast growth factor receptor 3 (Homo sapiens) (UniProt P22607); experiment: Inhibition of human wild type partial length FGFR3 (442 to 771 residues) expressed in bacterial expression system at 50 to 500 nM by KinomeScan analysis; settings: dose 50-500 nM
[7] = target: Serine/threonine-protein kinase B-raf (Homo sapiens) (UniProt P15056); experiment: Inhibition of human wild type partial length BRAF (429 to 741 residues) expressed in mammalian expression system at 50 to 500 nM by KinomeScan analysis; settings: dose 50-500 nM
[8] = target: Proto-oncogene tyrosine-protein kinase receptor Ret (Homo sapiens) (UniProt P07949); experiment: Inhibition of human RET at 50 to 500 nM by KinomeScan analysis; settings: dose 50-500 nM
[9] = target: Mitogen-activated protein kinase kinase kinase 7 (Homo sapiens, UniProt O43318); experiment: Inhibition of human TAK1 using casein as substrate in presence of [gamma-33P]-ATP by radiometric hotspot kinase assay
[10] = target: T1, Mitogen-activated protein kinase kinase kinase 7 (Homo sapiens) (UniProt O43318); experiment: Inhibition of TAK1 (unknown origin) at 20 nM by ADP-Glo kinase assay
T1 sequence (whole entry): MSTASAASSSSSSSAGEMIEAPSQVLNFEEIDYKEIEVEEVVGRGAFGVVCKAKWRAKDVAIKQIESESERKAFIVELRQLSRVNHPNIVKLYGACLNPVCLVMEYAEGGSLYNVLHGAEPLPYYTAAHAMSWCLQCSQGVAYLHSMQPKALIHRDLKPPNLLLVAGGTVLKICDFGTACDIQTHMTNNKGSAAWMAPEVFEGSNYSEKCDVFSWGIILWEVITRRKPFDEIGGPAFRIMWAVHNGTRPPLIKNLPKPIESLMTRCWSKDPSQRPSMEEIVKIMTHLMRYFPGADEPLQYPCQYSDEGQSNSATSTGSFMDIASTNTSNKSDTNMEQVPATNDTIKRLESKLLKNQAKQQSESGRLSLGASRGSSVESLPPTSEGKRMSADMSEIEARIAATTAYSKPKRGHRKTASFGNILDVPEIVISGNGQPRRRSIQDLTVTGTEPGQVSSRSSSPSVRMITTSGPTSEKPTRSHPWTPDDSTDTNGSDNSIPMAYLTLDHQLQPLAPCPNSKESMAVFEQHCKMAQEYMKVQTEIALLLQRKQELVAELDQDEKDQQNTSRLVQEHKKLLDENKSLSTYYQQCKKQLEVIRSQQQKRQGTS

[11] = target: Platelet-derived growth factor receptor beta (Homo sapiens) (UniProt P09619); experiment: Inhibition of human wild type partial length PDGFRB (582 to 1009 residues) expressed in bacterial expression system at 50 to 500 nM by KinomeScan analysis; settings: dose 50-500 nM
[12] = target: Mitogen-activated protein kinase kinase kinase 7 (Mus musculus) (UniProt Q62073); experiment: Inhibition of TAK1 in mouse MPC-11 cells assessed as reduction in TAK1 phosphorylation at Ser412 residue at 0.1 to 0.5 uM incubated for 48 hrs by Western blot analysis; format: cell-based; settings: dose 0.1-0.5 µM
Outline: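 MPC-11 cells (0.5–1 × 10⁶/well) seeded, treated after 24 h for 48 h; DMSO control. BCA protein quantitation, 10% SDS-PAGE, PVDF; pTAK1, TAK1, β-actin antibodies overnight 4 °C, HRP secondaries 2 h 24 °C, chemiluminescence. Bands quantified relative to actin; duplicates, mean and standard deviation.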

[13] = target: Tyrosine-protein kinase ZAP-70 (Homo sapiens) (UniProt P43403); experiment: Inhibition of human wild type partial length ZAP70 (20 to 299 residues) expressed in mammalian expression system at 50 to 500 nM by KinomeScan analysis; settings: dose 50-500 nM
NCI-H929 = experiment: Cytotoxicity against human NCI-H929 cells assessed as reduction in cell viability incubated for 72 hrs by CellTiter-Blue assay; format: functional
Outline: (§1)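 H929 (RPMI, 10% heat-inactivated FBS) or MPC-11 (DMEM, 10% FBS) cells, under 10 passages, 37 °C, 5% CO₂; 4–5 × 10³ cells/well seeded, 24 h, then compound at various concentrations for 72 h. CellTiter-Blue added for 3 h, fluorescence ex/em 560/590 nm. Normalized to DMSO-treated cells; triplicate, mean and standard deviation.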

[14] = target: Aurora kinase A (Homo sapiens) (UniProt O14965); experiment: Inhibition of human wild type partial length Aurora A (122 to 401 residues) expressed in mammalian expression system at 50 to 500 nM by KinomeScan analysis; settings: dose 50-500 nM
[15] = target: Aurora kinase B (Homo sapiens) (UniProt Q96GD4); experiment: Inhibition of human wild type partial length Aurora B (25 to 303 residues) expressed in mammalian expression system at 50 to 500 nM by KinomeScan analysis; settings: dose 50-500 nM
[16] = target: RAC-alpha serine/threonine-protein kinase (Homo sapiens) (UniProt P31749); experiment: Inhibition of human wild type partial length AKT1 expressed in bacterial expression system at 50 to 500 nM by KinomeScan analysis; settings: dose 50-500 nM
[17] = target: T1, Mitogen-activated protein kinase kinase kinase 7 (Homo sapiens); experiment: Inhibition of TAK1 (unknown origin) at 500 nM by ADP-Glo kinase assay
[18] = target: T1, Mitogen-activated protein kinase kinase kinase 7 (Homo sapiens); experiment: Inhibition of TAK1 (unknown origin) at 100 nM by ADP-Glo kinase assay
[19] = target: Fibroblast growth factor receptor 2 (Homo sapiens) (UniProt P21802); experiment: Inhibition of human wild type partial length FGFR2 (457 to 769 residues) expressed in bacterial expression system at 50 to 500 nM by KinomeScan analysis; settings: dose 50-500 nM
[20] = target: Vascular endothelial growth factor receptor 2 (Homo sapiens) (UniProt P35968); experiment: Inhibition of human wild type partial length VEGFR2 (787 to 1253 residues) expressed in mammalian expression system at 50 to 500 nM by KinomeScan analysis; settings: dose 50-500 nM
[21] = target: Mast/stem cell growth factor receptor Kit (Homo sapiens) (UniProt P10721); experiment: Inhibition of human wild type partial length c-Kit (545 to 952 residues) expressed in mammalian expression system at 50 to 500 nM by KinomeScan analysis; settings: dose 50-500 nM
MPC-11 = experiment: Cytotoxicity against mouse MPC-11 cells assessed as reduction in cell viability incubated for 72 hrs by CellTiter-Blue assay; format: functional; outline: as §1

Sequence of Mast/stem cell growth factor receptor Kit (Homo sapiens) (P10721 whole entry, the tested form may be a part): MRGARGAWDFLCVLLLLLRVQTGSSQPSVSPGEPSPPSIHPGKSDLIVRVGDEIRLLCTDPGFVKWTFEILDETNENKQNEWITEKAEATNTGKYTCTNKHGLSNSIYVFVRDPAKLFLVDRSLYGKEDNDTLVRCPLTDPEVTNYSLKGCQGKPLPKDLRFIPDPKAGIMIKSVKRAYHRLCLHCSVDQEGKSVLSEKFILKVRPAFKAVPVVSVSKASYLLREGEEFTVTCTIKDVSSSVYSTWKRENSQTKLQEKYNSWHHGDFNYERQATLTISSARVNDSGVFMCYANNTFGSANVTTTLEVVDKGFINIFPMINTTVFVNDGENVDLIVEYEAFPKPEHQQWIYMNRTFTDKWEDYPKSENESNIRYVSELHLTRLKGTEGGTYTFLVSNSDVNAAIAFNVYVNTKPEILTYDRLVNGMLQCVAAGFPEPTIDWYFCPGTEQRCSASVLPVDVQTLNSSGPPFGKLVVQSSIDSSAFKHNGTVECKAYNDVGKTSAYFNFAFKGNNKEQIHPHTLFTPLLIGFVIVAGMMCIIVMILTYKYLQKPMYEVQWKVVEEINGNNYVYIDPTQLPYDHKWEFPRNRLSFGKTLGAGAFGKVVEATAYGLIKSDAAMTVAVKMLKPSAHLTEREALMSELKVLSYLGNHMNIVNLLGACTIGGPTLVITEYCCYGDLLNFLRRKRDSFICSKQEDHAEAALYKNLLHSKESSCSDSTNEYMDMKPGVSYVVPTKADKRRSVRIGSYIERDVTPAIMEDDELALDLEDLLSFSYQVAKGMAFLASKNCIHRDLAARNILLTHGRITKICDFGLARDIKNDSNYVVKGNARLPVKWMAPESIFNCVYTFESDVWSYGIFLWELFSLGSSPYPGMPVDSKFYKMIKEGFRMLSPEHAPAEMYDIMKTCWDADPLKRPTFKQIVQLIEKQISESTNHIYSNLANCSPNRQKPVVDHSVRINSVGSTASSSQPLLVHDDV
Sequence of Tyrosine-protein kinase JAK2 (Homo sapiens) (O60674 whole entry, the tested form may be a part): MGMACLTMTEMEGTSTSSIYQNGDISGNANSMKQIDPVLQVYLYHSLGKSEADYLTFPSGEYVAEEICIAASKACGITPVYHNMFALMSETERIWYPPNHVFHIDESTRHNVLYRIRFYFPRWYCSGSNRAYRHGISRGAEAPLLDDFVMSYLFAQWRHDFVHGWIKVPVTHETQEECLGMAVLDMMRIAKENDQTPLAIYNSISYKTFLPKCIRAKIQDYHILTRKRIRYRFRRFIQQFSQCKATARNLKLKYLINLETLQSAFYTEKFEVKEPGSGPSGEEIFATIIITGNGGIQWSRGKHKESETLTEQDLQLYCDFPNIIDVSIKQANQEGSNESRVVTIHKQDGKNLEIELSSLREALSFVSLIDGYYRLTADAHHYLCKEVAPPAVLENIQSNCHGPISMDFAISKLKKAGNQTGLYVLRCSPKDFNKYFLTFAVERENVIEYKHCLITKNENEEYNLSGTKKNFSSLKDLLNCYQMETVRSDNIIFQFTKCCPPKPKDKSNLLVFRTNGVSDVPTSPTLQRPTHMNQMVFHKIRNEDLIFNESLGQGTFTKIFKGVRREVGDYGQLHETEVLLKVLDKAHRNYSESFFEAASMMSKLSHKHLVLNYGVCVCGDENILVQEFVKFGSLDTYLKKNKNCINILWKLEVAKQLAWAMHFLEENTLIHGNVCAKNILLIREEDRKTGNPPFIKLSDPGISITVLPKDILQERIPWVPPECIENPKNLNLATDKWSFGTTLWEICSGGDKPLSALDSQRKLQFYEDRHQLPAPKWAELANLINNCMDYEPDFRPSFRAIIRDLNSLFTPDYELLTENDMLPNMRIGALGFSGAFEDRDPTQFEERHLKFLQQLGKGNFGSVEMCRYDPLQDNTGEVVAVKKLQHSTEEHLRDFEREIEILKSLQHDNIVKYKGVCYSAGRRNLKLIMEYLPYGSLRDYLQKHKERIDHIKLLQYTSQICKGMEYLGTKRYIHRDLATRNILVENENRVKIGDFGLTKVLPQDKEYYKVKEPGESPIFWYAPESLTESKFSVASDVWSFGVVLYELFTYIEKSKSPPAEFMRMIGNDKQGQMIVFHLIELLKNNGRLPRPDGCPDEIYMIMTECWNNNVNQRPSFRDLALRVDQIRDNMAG
Sequence of Epidermal growth factor receptor (Homo sapiens) (P00533 whole entry, the tested form may be a part): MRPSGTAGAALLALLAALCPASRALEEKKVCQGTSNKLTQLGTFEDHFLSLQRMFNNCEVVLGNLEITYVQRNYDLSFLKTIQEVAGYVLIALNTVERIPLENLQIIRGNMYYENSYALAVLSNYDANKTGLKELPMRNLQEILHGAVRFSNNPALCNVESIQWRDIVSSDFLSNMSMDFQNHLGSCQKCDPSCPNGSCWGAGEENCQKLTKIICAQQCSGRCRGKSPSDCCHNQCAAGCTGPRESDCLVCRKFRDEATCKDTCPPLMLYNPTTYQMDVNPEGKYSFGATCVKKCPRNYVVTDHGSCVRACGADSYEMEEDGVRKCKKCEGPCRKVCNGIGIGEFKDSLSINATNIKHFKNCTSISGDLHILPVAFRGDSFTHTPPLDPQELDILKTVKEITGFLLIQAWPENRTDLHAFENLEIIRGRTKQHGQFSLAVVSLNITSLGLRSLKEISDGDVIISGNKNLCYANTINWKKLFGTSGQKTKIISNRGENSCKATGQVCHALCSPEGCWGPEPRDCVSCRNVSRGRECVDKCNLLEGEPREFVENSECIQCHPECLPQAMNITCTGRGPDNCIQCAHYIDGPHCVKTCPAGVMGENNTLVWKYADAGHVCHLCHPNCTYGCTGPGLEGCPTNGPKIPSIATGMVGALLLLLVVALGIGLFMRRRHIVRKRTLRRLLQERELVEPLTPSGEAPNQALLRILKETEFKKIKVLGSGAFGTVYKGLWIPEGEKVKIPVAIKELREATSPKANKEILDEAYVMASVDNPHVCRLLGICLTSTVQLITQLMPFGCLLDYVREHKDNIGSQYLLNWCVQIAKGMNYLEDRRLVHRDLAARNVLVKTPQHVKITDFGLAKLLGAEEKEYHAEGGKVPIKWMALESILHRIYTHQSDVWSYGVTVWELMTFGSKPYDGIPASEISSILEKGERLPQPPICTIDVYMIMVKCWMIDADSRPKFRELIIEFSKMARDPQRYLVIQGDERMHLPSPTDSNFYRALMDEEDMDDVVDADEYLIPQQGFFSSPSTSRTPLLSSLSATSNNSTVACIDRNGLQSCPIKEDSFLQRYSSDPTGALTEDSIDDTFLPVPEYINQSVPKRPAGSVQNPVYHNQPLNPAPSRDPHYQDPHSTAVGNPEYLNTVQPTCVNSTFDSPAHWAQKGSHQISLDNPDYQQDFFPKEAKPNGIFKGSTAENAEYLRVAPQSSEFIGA
Sequence of RAC-beta serine/threonine-protein kinase (Homo sapiens) (P31751 whole entry, the tested form may be a part): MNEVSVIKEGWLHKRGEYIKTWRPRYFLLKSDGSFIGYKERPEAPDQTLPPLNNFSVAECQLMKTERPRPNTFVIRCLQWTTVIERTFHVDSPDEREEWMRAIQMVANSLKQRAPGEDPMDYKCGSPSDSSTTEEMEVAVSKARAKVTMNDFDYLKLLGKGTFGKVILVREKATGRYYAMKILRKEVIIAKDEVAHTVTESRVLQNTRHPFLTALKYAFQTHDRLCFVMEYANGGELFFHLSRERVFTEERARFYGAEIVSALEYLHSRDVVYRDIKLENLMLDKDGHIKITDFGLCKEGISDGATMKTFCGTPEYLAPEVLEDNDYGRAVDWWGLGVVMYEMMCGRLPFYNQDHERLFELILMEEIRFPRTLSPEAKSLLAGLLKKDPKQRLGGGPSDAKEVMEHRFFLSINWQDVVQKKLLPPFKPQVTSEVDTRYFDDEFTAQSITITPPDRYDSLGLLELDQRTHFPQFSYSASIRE
Sequence of Aurora kinase A (Homo sapiens) (O14965 whole entry, the tested form may be a part): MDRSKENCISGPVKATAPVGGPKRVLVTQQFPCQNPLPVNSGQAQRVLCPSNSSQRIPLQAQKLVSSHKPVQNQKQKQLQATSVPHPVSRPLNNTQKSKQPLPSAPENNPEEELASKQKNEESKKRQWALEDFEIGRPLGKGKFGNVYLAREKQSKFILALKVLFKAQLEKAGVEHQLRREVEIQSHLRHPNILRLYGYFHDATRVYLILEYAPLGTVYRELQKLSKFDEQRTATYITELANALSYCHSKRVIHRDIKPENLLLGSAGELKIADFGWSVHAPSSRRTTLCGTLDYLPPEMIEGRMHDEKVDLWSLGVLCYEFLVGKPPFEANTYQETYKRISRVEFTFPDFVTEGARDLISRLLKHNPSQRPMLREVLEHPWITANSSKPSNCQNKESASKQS
Sequence of Serine/threonine-protein kinase B-raf (Homo sapiens) (P15056 whole entry, the tested form may be a part): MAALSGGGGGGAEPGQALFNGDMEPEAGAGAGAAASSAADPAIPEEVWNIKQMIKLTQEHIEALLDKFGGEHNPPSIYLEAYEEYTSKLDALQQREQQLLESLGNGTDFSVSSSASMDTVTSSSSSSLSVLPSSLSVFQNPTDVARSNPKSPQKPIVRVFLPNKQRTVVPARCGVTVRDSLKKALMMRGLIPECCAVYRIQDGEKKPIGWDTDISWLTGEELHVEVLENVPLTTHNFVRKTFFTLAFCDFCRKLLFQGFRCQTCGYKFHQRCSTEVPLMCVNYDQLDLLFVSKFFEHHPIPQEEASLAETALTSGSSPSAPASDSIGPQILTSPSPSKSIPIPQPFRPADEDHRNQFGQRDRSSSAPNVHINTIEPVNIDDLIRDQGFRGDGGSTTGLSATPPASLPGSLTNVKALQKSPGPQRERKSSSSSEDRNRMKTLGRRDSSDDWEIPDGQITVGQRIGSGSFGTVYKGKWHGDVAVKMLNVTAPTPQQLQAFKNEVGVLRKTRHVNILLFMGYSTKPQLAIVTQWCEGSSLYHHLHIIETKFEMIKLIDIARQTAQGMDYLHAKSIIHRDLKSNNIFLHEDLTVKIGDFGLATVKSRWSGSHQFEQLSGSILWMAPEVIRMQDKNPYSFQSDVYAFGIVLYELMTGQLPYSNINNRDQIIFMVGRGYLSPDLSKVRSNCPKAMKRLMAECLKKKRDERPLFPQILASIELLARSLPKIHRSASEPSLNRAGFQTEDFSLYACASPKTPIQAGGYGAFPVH

C[C@@H]1CN(c2ccc3ncc(-c4ccc5[nH]nc(C6CC6)c5c4)n3n2)C[C@H](C)O1
inhibition [1]: Active | inhibition [2]: Active | inhibition [3]: Active | inhibition [4]: Active | inhibition [5]: Active | inhibition [6]: Active | inhibition [7]: Active | inhibition [8]: Active | IC50 [9]: 55 nM | inhibition [10]: > 50% | inhibition [11]: Active | inhibition [12]: Active | inhibition [13]: Active | GI50 (NCI-H929): 43 nM | inhibition [14]: Active | inhibition [15]: Active | inhibition [16]: Active | inhibition [17]: 100% | inhibition [18]: > 50% | inhibition [19]: Active | inhibition [20]: Active | inhibition [21]: Active | GI50 (MPC-11): 41 nM
